Measured values as given in ChEMBL document CHEMBL1759875, “Synthesis and biological evaluation of 1-[2-cyano-3,12-dioxooleana-1,9(11)-dien-28-oyl]-4-ethynylimidazole. A novel and highly potent anti-inflammatory and cytoprotective agent” (Bioorg Med Chem Lett, 2011).
The source made the active and inactive calls. No cut-off for these calls is given here.

Tests used:
RAW264.7 = assay: Inhibition of NO production in INFgamma-stimulated mouse RAW264.7 cells measured after 24 hrs by Griess reaction method; format: functional, cell-based; settings: RAW264.7, 24 h
How it was run: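 RAW 264.7 mouse macrophages were seeded at 30,000 cells/well in triplicate. The next day they were pre-treated for 2 h with DMSO or compound (0–200 nM), then stimulated with IFN-γ for 24 h. Medium NO was measured by Griess reagent and viability by WST-1. IC₅₀ came from suppression of IFN-γ-induced NO normalized to viability.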

[1] = molecular target: NAD(P)H dehydrogenase [quinone] 1 (Mus musculus) (UniProt Q64669); assay: Induction of NQO1 activity in mouse Hepa-1c1c7 cells assessed as concentration require to double the specific enzyme activity after 48 hrs; format: cell-based
Sequence of NAD(P)H dehydrogenase [quinone] 1 (Mus musculus) (Q64669 whole entry): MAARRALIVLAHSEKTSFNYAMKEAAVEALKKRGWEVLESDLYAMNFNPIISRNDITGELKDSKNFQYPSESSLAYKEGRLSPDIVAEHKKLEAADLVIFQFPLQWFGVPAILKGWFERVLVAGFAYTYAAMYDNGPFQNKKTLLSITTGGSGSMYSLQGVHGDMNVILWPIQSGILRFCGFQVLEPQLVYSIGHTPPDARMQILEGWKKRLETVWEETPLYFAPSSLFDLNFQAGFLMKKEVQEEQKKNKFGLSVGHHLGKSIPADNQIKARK
How it was run: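 Hepa1c1c7 murine hepatoma cells were seeded at 10,000 cells/well and grown 24 h, then exposed to serial dilutions for 48 h. NQO1 specific enzyme activity was measured, and potency was taken as the concentration that doubles it (CD). Each concentration used eight replicate wells; SD was 5–10%.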

[2] = molecular target: T1, Heme oxygenase 1 (Mus musculus) (UniProt P14901); assay: Induction of HO1 activity in mouse RAW264.7 cells at 30 to 100 nM after 16 hrs; format: cell-based
T1 sequence (whole entry): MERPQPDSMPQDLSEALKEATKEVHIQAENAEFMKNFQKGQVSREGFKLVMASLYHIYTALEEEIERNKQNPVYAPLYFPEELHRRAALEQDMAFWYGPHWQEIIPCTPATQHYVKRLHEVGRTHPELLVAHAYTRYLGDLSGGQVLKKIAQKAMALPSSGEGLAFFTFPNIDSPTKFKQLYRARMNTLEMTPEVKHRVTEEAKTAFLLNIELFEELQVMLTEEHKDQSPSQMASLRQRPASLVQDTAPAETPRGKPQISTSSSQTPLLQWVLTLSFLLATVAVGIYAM
How it was run: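 RAW 264.7 mouse macrophages were plated at 100,000 cells/well and treated the next day with DMSO or compound for 16 h (overnight). Cells were harvested in tricine sample buffer with b-ME. Lysates were run on SDS–PAGE and immunoblotted for HO-1, with GAPDH as the reference protein.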

[3] = Stability of the compound at 4 degC; format: physicochemical

Row | Compound | IC50 (RAW264.7) [nM] | CD [1] [nM] | Activity [2] | Stability [3] [yr]
1 | CC#Cc1nc(C)cn1C(=O)[C@]12CCC(C)(C)C[C@H]1[C@H]1C(=O)C=C3[C@@]4(C)C=C(C#N)C(=O)C(C)(C)[C@@H]4CC[C@@]3(C)[C@]1(C)CC2 | 2 | 0.4 | Active | 3
2 | C#Cc1nccn1C(=O)[C@]12CCC(C)(C)C[C@H]1[C@H]1C(=O)C=C3[C@@]4(C)C=C(C#N)C(=O)C(C)(C)[C@@H]4CC[C@@]3(C)[C@]1(C)CC2 | 2.3 | 0.9 | Active | 3
3 | CC1(C)CC[C@]2(C(=O)O)CC[C@]3(C)[C@H](C(=O)C=C4[C@@]5(C)C=C(C#N)C(=O)C(C)(C)[C@@H]5CC[C@]43C)[C@@H]2C1 [BARDOXOLONE] | 11 | 3 | – | –
4 | CC1(C)CC[C@]2(C(=O)n3cnc(C#Cc4ccccc4)c3)CC[C@]3(C)[C@H](C(=O)C=C4[C@@]5(C)C=C(C#N)C(=O)C(C)(C)[C@@H]5CC[C@]43C)[C@@H]2C1 | 7.8 | – | – | –
5 | C#Cc1cn(C(=O)[C@]23CCC(C)(C)C[C@H]2[C@H]2C(=O)C=C4[C@@]5(C)C=C(C#N)C(=O)C(C)(C)[C@@H]5CC[C@@]4(C)[C@]2(C)CC3)cn1 | 1.4 | 0.4 | Active | 3
6 | CC1(C)CC[C@]2(C(=O)n3ccnc3C#Cc3ccccc3)CC[C@]3(C)[C@H](C(=O)C=C4[C@@]5(C)C=C(C#N)C(=O)C(C)(C)[C@@H]5CC[C@]43C)[C@@H]2C1 | 4 | 1.2 | Active | 3
7 | CC1(C)CC[C@]2(C(=O)n3ccnc3)CC[C@]3(C)[C@H](C(=O)C=C4[C@@]5(C)C=C(C#N)C(=O)C(C)(C)[C@@H]5CC[C@]43C)[C@@H]2C1 | 0.6 | 0.2 | – | 1
